Screens: PubChem BioAssay, several laboratories
MrgX1 antagonist: blocks BAM8-22 activation of human MrgX1 receptor; AID 588676; B-score at 10 µM; actives 1.3% (n = 310,000); MRGX1-HEK293 calcium flux, Fluo-4, BAM8-22 antagonism; stronger effect = lower value;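 active = calcium-response B-score plate-corrected more than 3 library SD below zero, starting fluorescence within 5 deviations, no agonist response on first addition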;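 note: peak minus trough fluorescence over baseline after final BAM8-22 challenge near maximal dose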
PHOSPHO1 block: PHOSPHO1 (human) inhibition. recombinant PHOSPHO1, absorbance phosphatase assay. inhibition, % at 13.3 µM. actives 1.1% (n = 290,000); in the data active = inhibition above about 60%
Target sequence (Q8TCT1 whole entry, looked up): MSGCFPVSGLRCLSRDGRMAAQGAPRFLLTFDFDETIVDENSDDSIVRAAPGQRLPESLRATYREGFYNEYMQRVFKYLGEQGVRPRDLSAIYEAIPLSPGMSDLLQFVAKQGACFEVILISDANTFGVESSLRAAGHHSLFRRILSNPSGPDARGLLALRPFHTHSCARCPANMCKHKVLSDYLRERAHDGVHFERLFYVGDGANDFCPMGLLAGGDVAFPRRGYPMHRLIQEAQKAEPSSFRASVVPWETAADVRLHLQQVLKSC
MrgX1 allo act: allosterically activates human MrgX1 receptor signaling; B-score at 10 µM; Q96LB2; MrgX1-HEK293, Fluo-4 calcium flux, FDSS; stronger effect = higher value; actives 0.63% (n = 310,000); AID 588675;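 active = plate-corrected calcium response at least 3 library SD above typical, normal starting fluorescence, not activating the receptor alone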;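 note: compound read alongside a low EC10 to EC30 dose of BAM8-22 agonist; peak minus trough fluorescence over baseline measured at the second addition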
RGS4 inh: inhibitors of human RGS4; P49798; B-score at 10 µM; AID 463165; actives 0.45% (n = 310,000); HEK293 M3R/RGS4 inducible, Fluo-4 calcium flux; stronger effect = higher value; triggered by carbachol at its EC20;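 active = B-score, a plate-corrected calcium signal, over three deviations above library mean, with baseline fluorescence within five deviations of library mean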;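 note: RGS4 expression induced by doxycycline in cells with stable M3 receptor; B-score is computed from the integrated fluorescence ratio over baseline after carbachol; higher B-score means a larger calcium signal and so more RGS4 inhibition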
Target sequence (P49798 whole entry, looked up): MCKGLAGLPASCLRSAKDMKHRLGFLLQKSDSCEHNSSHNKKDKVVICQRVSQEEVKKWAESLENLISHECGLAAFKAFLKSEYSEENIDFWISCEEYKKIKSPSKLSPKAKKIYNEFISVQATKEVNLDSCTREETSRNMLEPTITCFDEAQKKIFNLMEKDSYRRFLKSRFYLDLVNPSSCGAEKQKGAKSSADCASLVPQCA
MrgX1 agonist: human MrgX1 receptor agonism, primary screen; MrgX1-HEK293 cells, Fluo-4 calcium fluorescence, agonist mode; stronger effect = higher value; B-score at 10 µM; Q96LB2; actives 0.44% (n = 310,000);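 active = calcium response B-score plate-corrected fluorescence ratio at least 3 library SD, with starting fluorescence B-score inside 5 SD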
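Material: MrgX1-expressing HEK293 cells; input: 15,000 cells per well; doses: test compound given as first of three sequential additions; schedule: overnight plating before 1 h dye loading; technique: Fluo-4 NW calcium-flux fluorescence, kinetic read; evaluation: baseline-normalised fluorescence change ratio, B-scored; control set: plate-wise positive and negative controls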
RGS4 act: RGS4 potentiation or activation. HEK293 M3R/inducible RGS4, carbachol calcium flux Fluo4; stronger effect = lower value. B-score at 10 µM. actives 0.92% (n = 310,000);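 active = B-score of the integrated calcium signal more than 4 SD below the library mean, with starting fluorescence not abnormally high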;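 note: negative B-score means reduced calcium response which marks RGS4 activation or potentiation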
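Material: Inducible-RGS4 HEK293 cells carrying M3 receptor; also added: carbachol at ECmax as muscarinic agonist stimulus; incubation: compound preincubation 20 min at room temperature before agonist; signal: Fluo4-AM (2 µM) calcium-flux fluorescence, kinetic read; measure: integrated calcium ratio converted to B score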
Large screens that a line does not name were inactive. In the library only some 4.5% were active in any assay of this set; here they are far more common.

N#CCCn1nc(-c2ccccc2)c2ccccc2c1=O	none
CCc1nc(C)ccc1OCC(=O)N1CCc2c([nH]c3ccccc23)C1c1ccccn1 (stereo not drawn)	none
CCN(CC)C(=S)Sc1c(-c2ccccc2)c2cc(Cl)ccc2[nH]c1=O	PHOSPHO1 block 88
COC(=O)c1ccccc1NC(=O)CSc1ncccn1	none
CCOC(=O)c1cnc(-n2nc(C)cc2C)nc1Nc1ccc(OC)cc1	none
CCOC(=O)c1nnn(-c2nc(OC)nc(N3CCCCC3)n2)c1-c1ccccc1	none (no result: MrgX1 antagonist, MrgX1 allo act, RGS4 inh, MrgX1 agonist, RGS4 act)
COc1cccc(C(=O)Nc2nnc(-c3ccc(F)cc3)o2)c1	none
O=C1CC(c2ccc(Cl)cc2)CC(=O)C1CS(=O)(=O)c1ccccc1 (stereo not drawn)	RGS4 act -7.17
OCc1ccccc1SSc1ccccc1CO	MrgX1 agonist 41.2 (no result: PHOSPHO1 block)
C1=C(c2ccccc2)Nc2ncnn2C1c1ccccc1 (stereo not drawn)	MrgX1 allo act 8.2 (no result: PHOSPHO1 block)
C[N+]1(CC(=O)OC2CCCCCCCCCCC2)CCCC1	RGS4 act -7.2
COC(=O)c1cc(NC(=O)N2c3ccccc3Sc3ccccc32)cc(C(=O)OC)c1	none
CCOC(=O)C1CCN(c2ncnc3c2cnn3-c2ccc(Cl)cc2)CC1	none
O=C(Nc1cccc(C(F)(F)F)c1)N1CCC(c2nc(-c3ccc(F)cc3)no2)CC1	RGS4 act -9.3
O=[N+]([O-])c1c(NCCO)cc(N2CCCCCC2)c2nonc12	none
COc1ccc(CCN2C(=O)CSC2=Nc2ccc(C(C)C)cc2)cc1OC	RGS4 act -7.19
Cc1ccc(C(=O)N2CCN=C2SCc2ccc([N+](=O)[O-])cc2)cc1	MrgX1 antagonist -7.05
Cc1csc(SCC(=O)N(C)CC(=O)Nc2ccc(F)cc2)n1	none
O=C(O)c1cccc(S(=O)(=O)N2CCC(n3nnc4cc(C(F)(F)F)ccc43)CC2)c1	none
COc1ccc(Cl)cc1NC(=O)c1c(-c2ccccc2)noc1C	none
COc1ccc(CNC(=O)CN(C(=O)CCC(=O)Nc2nccs2)c2cccc(C)c2)cc1	none
Cn1nc(C(=O)OCC(=O)Nc2cccc(S(=O)(=O)N3CCCC3)c2)c2ccccc2c1=O	none
CC(C)Oc1ccc(-c2nn(-c3ccccc3)cc2/C=c2\sc3ncnn3c2=O)cc1	MrgX1 agonist 47.2 (no result: RGS4 inh, RGS4 act)
CCn1c(COc2cccc(C)c2)nnc1SCC(=O)N1CCCC1	none
Clc1ccccc1-c1nn2c(-c3ccncc3)nnc2s1	PHOSPHO1 block 72
CCN(Cc1cc(=O)[nH]c2ccccc12)C(=O)c1ccc(C)cc1	none
CCOC(=O)c1c(-c2cccs2)csc1NC(C)=O	none
COc1ccc(/C=C2\N=C3CCCCCN3C2=O)cc1OC	MrgX1 antagonist -4.7
O=C(/C=C/c1cc(Br)ccc1O)c1ccco1	MrgX1 agonist 38.9
O=C(C[n+]1cccc(Br)c1)c1ccc(-c2ccccc2)cc1	RGS4 act -7
COC(=O)C1CCN(S(=O)(=O)c2ccc(NC(C)=O)cc2)CC1	none
CCN(CC)CCC/C(=N\O)C(O)(c1ccccc1)c1ccccc1	RGS4 act -10
Cc1ccc(C(=O)c2coc3c2C(=O)C(=O)c2ccccc2-3)cc1	PHOSPHO1 block 84.6
